Measured values as given in ChEMBL document CHEMBL1123936, “Synthesis and biological evaluation of acyclic neplanocin analogues” (1987).
Values after ≈ are worked out from the molar mass of the structure shown.

Experiments:
Assay type in all cases: functional
Human alphaherpesvirus 1 [1] = assay: Compound was evaluated for antiviral activity against HSV-1 reported as ED50 value; details: read-out: ED50 (the source's name)
Summary of the method: (§1)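 CPE inhibition assay in pregrown Vero cell monolayers infected with HSV-1 (strain 377) or HSV-2 (strain HF). Virus-induced cytopathogenic effect was scored quantitatively. Virus rating weighs the degree of CPE inhibition against cytotoxicity to the host cells, following a modified Ehrlich et al. method.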

Human alphaherpesvirus 2 [2] = assay: Compound was evaluated for antiviral activity against HSV-2 reported as ED50 value; details: read-out: ED50 (the source's name); summary of the method: as §1
Human alphaherpesvirus 2 [3] = assay: Compound was evaluated for antiviral activity against HSV-2 reported as virus rating; summary of the method: as §1
Human alphaherpesvirus 1 [4] = assay: Compound was evaluated for antiviral activity against HSV-1 reported as virus rating; summary of the method: as §1
P388 = assay: Compound was evaluated for growth inhibition of P-388 lymphoid leukemia cells; details: Mus musculus, read-out: ED50 (the source's name)
Summary of the method: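 P-388 mouse lymphoid leukemia cells were seeded at 4×10^5 per tube in Fischer's medium with 10% horse serum. Twofold compound dilutions were run in duplicate tubes, stoppered, and held at a 30° angle at 37 °C for 72 h without agitation, rotated twice daily. Cells were counted by hemocytometer. Percent inhibition was taken against controls, with counts corrected for the inoculum.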

| EC50 (Human alphaherpesvirus 1 [1]) [µg/mL] | EC50 (Human alphaherpesvirus 2 [2]) [µg/mL] | EC50 (P388) [µg/mL] | SMILES | VR (Human alphaherpesvirus 2 [3]) | VR (Human alphaherpesvirus 1 [4]) |
| --- | --- | --- | --- | --- | --- |
| 172 (≈ 778 µM) | 219 (≈ 990 µM) |  | Nc1nc(O)c2ncn(C/C=C/CO)c2n1 | 0.9 | 1.5 |
|  |  | 5 (≈ 22.4 µM) | Nc1ncnc2c1ncn2C/C=C/CCl |  |  |
| 12.3 (≈ 54.6 µM) | 4.8 (≈ 21.3 µM) |  | Nc1nc2c(ncn2COCCO)c(=O)[nH]1 [ACYCLOVIR] | 4.8 | 6.3 |
|  |  |  | Nc1ncnc2c1ncn2[C@@H]1O[C@H](CO)[C@@H](O)[C@@H]1O [VIDARABINE] | 1.4 | 2 |
